Measurements taken from article PMC12345971 (Computational and Structural Biotechnology Journal, 2025).
Like-named read-outs stand apart in the source and are kept apart here.

How the values were obtained:
[1] = test system: MOLT-3 lymphoblastic leukemia cell line; experiment: Cytotoxic assay; format: cell-based, human; settings: for IC50: Homo sapiens
Method in brief: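 MOLT-3 leukemia cells (passage 15–25) grown in RPMI-1640 with 2 mM L-glutamine, penicillin-streptomycin, sodium pyruvate, glucose, 10 % FBS. Seeding was at 5 × 10³ – 2 × 10⁴ cells/well, 24 h at 37C, 5 % CO₂. Serial dilutions of test compound in DMSO then given for 48 h. XTT read-out at 550 nm. Normal-cell comparator: MRC-5 in DMEM, MTT read-out. IC50 is the concentration for 50 % growth inhibition.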

[2] = test system: 4 cancer cell lines (HepG2, HuCCA-1, A549, MOLT-3); experiment: Cytotoxic assay, range over the four cancer cell lines; format: cell-based; settings: Homo sapiens, read-out: IC50, range over the tested cancer cell lines
Method in brief: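 Human HepG2 (DMEM), HuCCA-1 and A549 (Ham's F12), and MOLT-3 (RPMI-1640) were all in 10 % FBS. MRC-5 normal fibroblasts were in DMEM. Seeding was at 5 × 10³ – 2 × 10⁴ cells/well for 24 h at 37C. Serial dilutions of test compound (DMSO solvent) were given for 48 h. Adherent lines were read by MTT and MOLT-3 by XTT, absorbance 550 nm. IC50 is the concentration for 50 % growth inhibition.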

[3] = test system: HuCCA-1 cholangiocarcinoma cancer cell line; experiment: Cytotoxic assay; format: cell-based, human; settings: IC50 for normal cell (MRC-5) / IC50 for cancer cell
Method in brief: (§1)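 A549 (passage 20–26) and HuCCA-1 (passage 115–121) kept in Ham's F12 with 2 mM L-glutamine, 100 U/mL penicillin-streptomycin, 10 % FBS; MRC-5 fibroblasts (passage 19–23) in DMEM, 10 % FBS. Cells seeded at 5 × 10³ – 2 × 10⁴/well in RPMI-1640 + 10 % FBS, 24 h at 37C, 5 % CO₂. DMSO-dissolved test compound added as serial dilutions, 48 h. MTT, absorbance 550 nm; IC50 = 50 % growth inhibition.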

[4] = test system: A549 lung carcinoma cell line; experiment: Cytotoxic assay; format: cell-based, human
Method in brief: as §1

[5] = test system: HepG2 hepatocellular carcinoma cell line; experiment: Cytotoxic assay; format: cell-based, human
[6] = Cytotoxicity against normal cell line; format: cell-based; settings: human, MRC-5 normal fetal lung fibroblast cells
[7] = IC50 for normal cell (MRC-5) / IC50 for cancer cell

| Compound | IC50 ([1]; MOLT-3, read-out: Experimental pIC50 MOLT-3 (converted)) | IC50 [2] | Selectivity index (SI) HuCCA-1 [3] | IC50 ([4]; Homo sapiens, A549, 48 h, read-out: IC50 A549) | Selectivity index (SI) A549 [4, 7] | IC50 ([5]; Homo sapiens, HepG2, 48 h, read-out: IC50 HepG2, MTT, 48 h) | Selectivity index (SI) HepG2 [5, 7] | IC50 at 48 h [6] | IC50 ([1]; MOLT-3, 48 h, read-out: IC50 MOLT-3) | Selectivity index (SI) MOLT-3 [1, 7] |
| --- | --- | --- | --- | --- | --- | --- | --- | --- | --- | --- |
| CC1=CC(=O)c2c(O)cccc2C1=O [Compound 10, plumbagin] | 1380 nM | 1380 to 13600 nM |  |  |  |  |  |  |  |  |
| COc1cccc2c1C(=O)c1c(O)c3c(c(O)c1C2=O)C[C@@](O)(C(=O)CO)C[C@@H]3O[C@H]1C[C@H](N)[C@H](O)[C@H](C)O1 [Doxorubicin, doxorubicin] |  |  | 1.08 | 310 nM | 3.02 | 460 nM | 2.02 | 930 nM |  |  |
| COc1cc([C@@H]2c3cc4c(cc3[C@@H](O[C@@H]3O[C@@H]5CO[C@@H](C)O[C@H]5[C@H](O)[C@H]3O)[C@H]3COC(=O)[C@H]23)OCO4)cc(OC)c1O [Etoposide, etoposide] |  |  |  |  |  |  |  | 13400 nM | 60 nM | 218.85 |
